Activity calls are given as the source filed them. No cut-off for these calls is given here.

Assay [1] deals with Tyrosine-protein kinase Lyn (Homo sapiens) (UniProt P07948). Description: Inhibition of human recombinant LYN at 15 nM related to control ULK1.
Assay [2] addresses Serine/threonine-protein kinase tousled-like 2 (Homo sapiens) (UniProt Q86UE8). Kind of assay: Inhibition of human recombinant TLK2 at 15 nM related to control ULK1.
Assay [3] addresses T1, Activin receptor type-1 (Homo sapiens) (UniProt Q04771).
T1 sequence (whole entry): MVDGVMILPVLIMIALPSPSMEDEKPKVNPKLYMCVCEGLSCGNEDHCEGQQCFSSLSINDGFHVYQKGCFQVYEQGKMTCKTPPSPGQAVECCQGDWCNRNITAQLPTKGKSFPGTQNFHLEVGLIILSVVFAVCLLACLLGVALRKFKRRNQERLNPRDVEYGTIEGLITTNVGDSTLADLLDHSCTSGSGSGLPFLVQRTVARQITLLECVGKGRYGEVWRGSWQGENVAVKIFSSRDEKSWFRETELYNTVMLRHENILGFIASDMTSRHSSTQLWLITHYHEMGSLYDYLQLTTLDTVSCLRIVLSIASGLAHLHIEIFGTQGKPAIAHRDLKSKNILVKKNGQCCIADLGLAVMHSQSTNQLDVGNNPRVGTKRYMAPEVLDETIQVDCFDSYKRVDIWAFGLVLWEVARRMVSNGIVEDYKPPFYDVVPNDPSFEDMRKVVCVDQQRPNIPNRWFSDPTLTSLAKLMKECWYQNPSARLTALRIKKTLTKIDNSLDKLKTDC
Description: Inhibition of human recombinant ALK2 at 40 nM related to control ULK1. In a few lines:
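Radiometric activity assays in a panel of 327 human recombinant kinases, each run in duplicate at one inhibitor concentration. Activity remaining is expressed as percent of vehicle control, and percent inhibition is calculated as 100% minus percent activity remaining.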

Assay [4] has as its target Serine/threonine-protein kinase PLK1 (Homo sapiens) (UniProt P53350). Kind of assay: Inhibition of human recombinant PLK1 at 40 nM in presence of ATP by radiometric assay relative to control.
The test system of a further assay is U2OS. Kind of assay: Inhibition of autophagy in human U2OS cells assessed as ATG12-positive puncta formation at 5 uM incubated for 2.5 hrs in presence of AZD8055 by Fluorescent microscopy based analysis. The assay is classed as functional, cell-based. In a few lines:
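U2OS cells treated 2.5 hr with vehicle or 100 nM AZD8055, with or without 5 μM inhibitor; fixed and immunostained for endogenous ATG12; ATG12-positive puncta (phagophores) assessed by fluorescence microscopy.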

The target in assay [5] is Serine/threonine-protein kinase PAK 1 (Homo sapiens) (UniProt Q13153). Kind of assay: Inhibition of human recombinant PAK1 at 40 nM related to control ULK1.
Assay [6] deals with Transient receptor potential cation channel subfamily M member 7 (Homo sapiens) (UniProt Q96QT4). Kind of assay: Inhibition of human recombinant ChaK1 at 40 nM related to control ULK1.
Assay [7] concerns the target T2, Eukaryotic elongation factor 2 kinase (Homo sapiens) (UniProt O00418).
T2 sequence (whole entry): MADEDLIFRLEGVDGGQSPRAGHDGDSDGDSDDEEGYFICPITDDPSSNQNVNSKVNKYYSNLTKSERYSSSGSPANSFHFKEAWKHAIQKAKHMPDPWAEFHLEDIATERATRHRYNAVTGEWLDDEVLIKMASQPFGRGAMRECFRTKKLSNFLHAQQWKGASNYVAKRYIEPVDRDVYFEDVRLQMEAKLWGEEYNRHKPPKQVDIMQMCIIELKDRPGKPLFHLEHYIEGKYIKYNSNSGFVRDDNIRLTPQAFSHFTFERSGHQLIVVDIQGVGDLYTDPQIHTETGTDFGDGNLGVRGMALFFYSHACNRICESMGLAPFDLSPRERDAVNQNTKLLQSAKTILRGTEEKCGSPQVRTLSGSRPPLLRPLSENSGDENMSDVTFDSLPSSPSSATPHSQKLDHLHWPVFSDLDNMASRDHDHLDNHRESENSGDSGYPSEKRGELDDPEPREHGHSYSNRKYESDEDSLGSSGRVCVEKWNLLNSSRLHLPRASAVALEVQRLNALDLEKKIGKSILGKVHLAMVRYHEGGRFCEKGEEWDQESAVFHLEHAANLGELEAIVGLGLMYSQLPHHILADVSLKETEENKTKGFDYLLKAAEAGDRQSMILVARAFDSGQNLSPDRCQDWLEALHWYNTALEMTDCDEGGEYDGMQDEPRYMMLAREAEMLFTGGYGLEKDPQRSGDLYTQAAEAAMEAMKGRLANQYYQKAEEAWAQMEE
Kind of assay: Inhibition of human recombinant eEF2K at 500 nM in presence of ATP by radiometric assay relative to control.

The target in assay [8] is Serine/threonine-protein kinase ATR (Homo sapiens) (UniProt Q13535). Kind of assay: Inhibition of human recombinant ATR at 500 nM related to control ULK1. An outline of the steps:
(§1)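 Panel of 327 recombinant human kinases, each assayed in vitro by radiometric activity assay in duplicate at a single inhibitor concentration per compound, chosen with reference to its ULK1 inhibition. Activity remaining was expressed as percent of vehicle control, and percent inhibition was calculated as 100 minus percent activity remaining.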

Assay [9] addresses T3, Cytoplasmic tyrosine-protein kinase BMX (Homo sapiens) (UniProt P51813).
T3 sequence (whole entry): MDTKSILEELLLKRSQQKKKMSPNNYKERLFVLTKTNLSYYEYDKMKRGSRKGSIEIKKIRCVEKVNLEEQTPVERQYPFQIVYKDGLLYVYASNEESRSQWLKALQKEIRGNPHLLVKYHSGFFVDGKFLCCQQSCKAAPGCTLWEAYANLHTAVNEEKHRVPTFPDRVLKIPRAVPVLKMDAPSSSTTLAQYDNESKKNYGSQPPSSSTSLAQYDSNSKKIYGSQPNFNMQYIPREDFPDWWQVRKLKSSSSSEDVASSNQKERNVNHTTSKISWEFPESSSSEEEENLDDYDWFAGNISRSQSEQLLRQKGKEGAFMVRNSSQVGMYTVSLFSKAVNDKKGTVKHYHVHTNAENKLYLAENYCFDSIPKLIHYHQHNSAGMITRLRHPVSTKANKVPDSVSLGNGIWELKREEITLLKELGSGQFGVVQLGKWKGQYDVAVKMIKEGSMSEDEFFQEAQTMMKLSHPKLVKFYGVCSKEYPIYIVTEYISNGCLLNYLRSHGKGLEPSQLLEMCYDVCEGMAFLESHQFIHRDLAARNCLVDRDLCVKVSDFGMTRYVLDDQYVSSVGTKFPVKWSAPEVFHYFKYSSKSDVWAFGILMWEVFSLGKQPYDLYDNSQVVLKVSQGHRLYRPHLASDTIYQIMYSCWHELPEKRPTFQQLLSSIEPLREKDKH
Kind of assay: Inhibition of human recombinant BMX at 500 nM in presence of ATP by radiometric assay relative to control. In a few lines: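 Part of a radiometric in vitro activity panel of 327 recombinant human kinases. Each kinase was tested in duplicate at one inhibitor concentration. Activity remaining was expressed as a percentage of the vehicle control, and percent inhibition was taken as 100 minus that value.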

For assay [10], the target named is Serine-protein kinase ATM (Homo sapiens) (UniProt Q13315). Description: Inhibition of human recombinant ATM at 500 nM in presence of ATP by radiometric assay relative to control. An outline of the steps:
as §1

Sequence of Tyrosine-protein kinase Lyn (Homo sapiens) (P07948 2-512 limits assumed): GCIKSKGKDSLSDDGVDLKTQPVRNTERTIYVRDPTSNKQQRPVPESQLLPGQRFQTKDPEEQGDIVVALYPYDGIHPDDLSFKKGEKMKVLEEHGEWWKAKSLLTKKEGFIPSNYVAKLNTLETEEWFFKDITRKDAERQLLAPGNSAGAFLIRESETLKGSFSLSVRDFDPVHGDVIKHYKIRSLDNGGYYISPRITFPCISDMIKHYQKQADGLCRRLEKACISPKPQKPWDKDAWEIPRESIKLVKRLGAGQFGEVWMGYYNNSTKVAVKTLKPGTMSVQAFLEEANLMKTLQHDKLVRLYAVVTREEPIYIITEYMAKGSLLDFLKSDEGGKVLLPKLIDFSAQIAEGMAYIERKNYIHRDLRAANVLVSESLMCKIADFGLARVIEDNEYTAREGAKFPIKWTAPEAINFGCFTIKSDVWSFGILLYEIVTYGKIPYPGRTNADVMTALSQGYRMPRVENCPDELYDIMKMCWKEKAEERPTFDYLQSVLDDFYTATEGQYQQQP
Sequence of Serine-protein kinase ATM (Homo sapiens) (Q13315 whole entry): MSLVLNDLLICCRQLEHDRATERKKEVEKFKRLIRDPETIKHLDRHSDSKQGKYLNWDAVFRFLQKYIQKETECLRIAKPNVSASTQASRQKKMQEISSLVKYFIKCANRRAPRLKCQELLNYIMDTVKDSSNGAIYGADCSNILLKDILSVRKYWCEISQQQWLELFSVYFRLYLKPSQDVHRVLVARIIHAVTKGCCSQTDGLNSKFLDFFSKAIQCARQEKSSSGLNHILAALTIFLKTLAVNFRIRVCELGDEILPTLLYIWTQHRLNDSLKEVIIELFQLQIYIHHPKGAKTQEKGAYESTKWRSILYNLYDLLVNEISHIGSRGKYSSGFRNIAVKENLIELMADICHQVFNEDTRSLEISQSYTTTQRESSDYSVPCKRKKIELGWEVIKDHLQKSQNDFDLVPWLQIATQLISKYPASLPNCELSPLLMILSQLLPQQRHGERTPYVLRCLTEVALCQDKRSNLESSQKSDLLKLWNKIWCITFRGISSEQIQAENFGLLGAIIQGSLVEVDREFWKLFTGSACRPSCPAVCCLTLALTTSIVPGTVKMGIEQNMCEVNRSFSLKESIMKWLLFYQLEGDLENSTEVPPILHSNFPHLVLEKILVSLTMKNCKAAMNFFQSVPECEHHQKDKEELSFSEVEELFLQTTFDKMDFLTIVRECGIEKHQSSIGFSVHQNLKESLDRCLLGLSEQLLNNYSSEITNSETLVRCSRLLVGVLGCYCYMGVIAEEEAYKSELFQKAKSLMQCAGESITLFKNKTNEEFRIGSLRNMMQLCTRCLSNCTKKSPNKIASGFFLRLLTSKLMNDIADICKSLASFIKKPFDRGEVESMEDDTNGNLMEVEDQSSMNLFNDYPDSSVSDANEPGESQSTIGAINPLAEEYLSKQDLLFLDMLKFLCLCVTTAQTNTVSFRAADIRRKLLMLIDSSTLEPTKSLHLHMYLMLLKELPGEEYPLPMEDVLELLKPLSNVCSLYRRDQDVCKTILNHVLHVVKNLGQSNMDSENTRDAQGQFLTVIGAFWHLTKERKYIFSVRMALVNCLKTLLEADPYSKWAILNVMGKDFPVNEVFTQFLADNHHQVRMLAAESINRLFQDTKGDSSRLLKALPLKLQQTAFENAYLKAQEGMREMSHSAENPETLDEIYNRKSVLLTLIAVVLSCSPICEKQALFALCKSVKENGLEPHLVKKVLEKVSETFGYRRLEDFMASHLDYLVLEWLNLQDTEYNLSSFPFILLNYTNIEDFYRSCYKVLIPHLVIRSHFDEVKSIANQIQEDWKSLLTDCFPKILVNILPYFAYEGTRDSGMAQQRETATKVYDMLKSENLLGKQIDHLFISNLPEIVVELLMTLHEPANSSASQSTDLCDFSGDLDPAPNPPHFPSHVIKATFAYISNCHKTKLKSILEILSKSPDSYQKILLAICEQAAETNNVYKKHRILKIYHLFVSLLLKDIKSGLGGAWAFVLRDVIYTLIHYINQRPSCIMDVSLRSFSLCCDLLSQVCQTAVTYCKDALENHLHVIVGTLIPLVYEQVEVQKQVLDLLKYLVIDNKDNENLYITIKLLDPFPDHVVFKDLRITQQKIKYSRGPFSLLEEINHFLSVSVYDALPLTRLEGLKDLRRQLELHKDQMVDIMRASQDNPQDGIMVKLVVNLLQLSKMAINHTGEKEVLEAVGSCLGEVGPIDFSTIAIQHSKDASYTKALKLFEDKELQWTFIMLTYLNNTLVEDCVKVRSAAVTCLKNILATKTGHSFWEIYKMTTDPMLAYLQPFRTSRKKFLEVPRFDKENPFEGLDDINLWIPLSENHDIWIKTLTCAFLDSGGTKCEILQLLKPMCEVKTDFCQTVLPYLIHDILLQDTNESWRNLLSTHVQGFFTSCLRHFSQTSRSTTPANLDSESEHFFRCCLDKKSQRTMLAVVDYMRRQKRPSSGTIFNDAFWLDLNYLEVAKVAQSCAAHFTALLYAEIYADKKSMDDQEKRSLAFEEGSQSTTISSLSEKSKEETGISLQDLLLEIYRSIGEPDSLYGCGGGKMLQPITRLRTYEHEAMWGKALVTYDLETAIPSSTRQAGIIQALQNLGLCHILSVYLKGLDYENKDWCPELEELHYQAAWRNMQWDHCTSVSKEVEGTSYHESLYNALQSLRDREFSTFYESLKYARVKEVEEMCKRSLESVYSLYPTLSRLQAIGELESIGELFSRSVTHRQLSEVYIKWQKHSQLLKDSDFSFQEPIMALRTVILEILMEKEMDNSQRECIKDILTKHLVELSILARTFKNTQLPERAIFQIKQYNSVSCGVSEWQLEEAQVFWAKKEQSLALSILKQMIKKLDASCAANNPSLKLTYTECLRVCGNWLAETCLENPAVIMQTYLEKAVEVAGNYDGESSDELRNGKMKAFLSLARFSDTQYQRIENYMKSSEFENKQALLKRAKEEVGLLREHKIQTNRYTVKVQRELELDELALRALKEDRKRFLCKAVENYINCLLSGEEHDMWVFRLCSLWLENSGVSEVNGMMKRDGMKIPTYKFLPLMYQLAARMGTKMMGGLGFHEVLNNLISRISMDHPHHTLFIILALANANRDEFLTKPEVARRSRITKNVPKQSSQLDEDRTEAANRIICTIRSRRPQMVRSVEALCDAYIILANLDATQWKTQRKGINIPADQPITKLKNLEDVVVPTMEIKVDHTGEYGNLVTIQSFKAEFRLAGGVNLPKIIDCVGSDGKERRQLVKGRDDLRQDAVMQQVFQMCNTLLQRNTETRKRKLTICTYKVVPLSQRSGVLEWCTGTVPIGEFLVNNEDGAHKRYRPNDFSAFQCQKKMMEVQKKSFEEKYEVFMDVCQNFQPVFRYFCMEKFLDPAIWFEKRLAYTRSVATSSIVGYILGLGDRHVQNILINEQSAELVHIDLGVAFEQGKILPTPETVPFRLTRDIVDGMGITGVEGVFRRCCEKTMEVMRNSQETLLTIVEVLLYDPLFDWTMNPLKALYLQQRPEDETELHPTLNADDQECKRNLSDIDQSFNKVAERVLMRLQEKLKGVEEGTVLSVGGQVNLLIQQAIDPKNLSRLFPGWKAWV
Sequence of Serine/threonine-protein kinase PAK 1 (Homo sapiens) (Q13153 whole entry, looked up): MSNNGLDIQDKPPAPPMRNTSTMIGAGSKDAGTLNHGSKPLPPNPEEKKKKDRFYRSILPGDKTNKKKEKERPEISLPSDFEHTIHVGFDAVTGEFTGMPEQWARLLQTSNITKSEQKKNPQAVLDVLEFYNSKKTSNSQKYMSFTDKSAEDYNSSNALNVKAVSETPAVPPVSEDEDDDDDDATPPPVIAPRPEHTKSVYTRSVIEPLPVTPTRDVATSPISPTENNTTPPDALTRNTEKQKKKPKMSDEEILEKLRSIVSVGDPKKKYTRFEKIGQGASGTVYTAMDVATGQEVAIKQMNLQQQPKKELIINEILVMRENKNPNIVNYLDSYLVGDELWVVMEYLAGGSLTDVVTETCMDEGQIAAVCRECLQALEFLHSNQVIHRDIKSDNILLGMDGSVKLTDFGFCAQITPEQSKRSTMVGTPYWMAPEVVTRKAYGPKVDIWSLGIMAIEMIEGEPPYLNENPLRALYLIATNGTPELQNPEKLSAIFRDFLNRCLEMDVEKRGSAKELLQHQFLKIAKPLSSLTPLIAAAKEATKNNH
Sequence of Serine/threonine-protein kinase tousled-like 2 (Homo sapiens) (Q86UE8 whole entry, looked up): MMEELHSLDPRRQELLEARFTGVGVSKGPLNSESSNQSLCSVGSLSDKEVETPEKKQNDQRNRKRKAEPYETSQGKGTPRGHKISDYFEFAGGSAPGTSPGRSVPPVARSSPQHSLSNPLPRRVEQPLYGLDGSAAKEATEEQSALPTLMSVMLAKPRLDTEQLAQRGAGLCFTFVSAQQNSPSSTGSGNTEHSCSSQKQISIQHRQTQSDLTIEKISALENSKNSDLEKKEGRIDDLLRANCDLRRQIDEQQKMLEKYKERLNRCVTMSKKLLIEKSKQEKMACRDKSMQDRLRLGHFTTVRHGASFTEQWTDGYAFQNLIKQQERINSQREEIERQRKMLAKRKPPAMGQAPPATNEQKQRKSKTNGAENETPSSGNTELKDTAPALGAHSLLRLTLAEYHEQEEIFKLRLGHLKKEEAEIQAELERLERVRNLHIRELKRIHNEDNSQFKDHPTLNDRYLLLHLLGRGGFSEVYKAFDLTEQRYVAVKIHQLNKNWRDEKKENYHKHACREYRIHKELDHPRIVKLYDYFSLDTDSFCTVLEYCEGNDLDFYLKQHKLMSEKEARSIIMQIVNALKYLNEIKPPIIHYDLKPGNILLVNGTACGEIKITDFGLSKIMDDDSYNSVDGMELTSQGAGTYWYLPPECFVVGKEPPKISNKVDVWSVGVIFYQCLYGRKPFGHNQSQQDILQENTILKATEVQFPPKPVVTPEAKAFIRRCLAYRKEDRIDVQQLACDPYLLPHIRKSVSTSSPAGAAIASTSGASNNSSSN

As to `CC(C)[C@H](NC(=O)c1cc(-c2cnn3cc(-c4ccc(OCCN5CCCCC5)cc4)cnc23)cs1)C(F)(F)F`, the fold change (FC) in [1] was found to be 0.22; in [2] it was 0.03.
Take `O=C(N[C@@H](C1CC1)C(F)(F)F)c1cc(-c2cnn3cc(-c4ccc(F)cc4)cnc23)cs1`: the fold change (FC) in [3] was found to be 0.77; in [5] it was 0; in assay [6], 0.01. Further, in assay [4], the inhibition worked out at 0%. Further, the inhibition result with U2OS is “Active”.
Take `CNC(=O)c1ccccc1Oc1nc(Nc2cc(OC)c(OC)c(OC)c2)ncc1Br`: the values for the inhibition in assay [7], in assay [9] and in assay [10] were 14%, 16% and 2%, respectively. In assay [8], the fold change (FC) worked out at 0.

Source of the values: ChEMBL document CHEMBL5653631, “A Potent and Selective ULK1 Inhibitor Suppresses Autophagy and Sensitizes Cancer Cells to Nutrient Stress” (iScience, 2018).
